bCat KO growth – beta-catenin-lacking colon tumor cell growth suppression; HCT116 beta-catenin knockout viability, CellTiter-Glo, 60 h; active compounds read low; viability, % at 10 µM; 140,000 compounds, 1.5% hits;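 active means viability at or under a set limit, the compound median less 4 SD, cut at about 6% in these data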
H69AR inhibit – growth inhibitors of human H69AR lung tumor cells; H69AR lung tumor viability, ATP luminescence, 72 h; active compounds read low; viability, % at 10 µM; 85,000 compounds, 6% hits; AID 598;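 active means viability at or below 40%; inactive means viability above 40%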;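 further: multidrug resistant small cell line overexpressing MRP-1 efflux transporter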
HUVEC prolif 384 – inhibitors of human endothelial cell proliferation | HUVEC proliferation, CellTiter-Glo luminescence, 72 h; active compounds read low | AID 648 | viability, % at 10 µM (by protocol) | 86,000 compounds, 1.1% hits;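 active means viability at or below 30%; inactive means viability above 30%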
HCT116 PTEN-null – PTEN-deleted cell growth suppression | HCT116 PTEN-null viability, CellTiter-Glo, 60 h; active compounds read low | viability, % at 10 µM | 140,000 compounds, 1.2% hits;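 active means viability at or below a set limit, 4 SD under the median of all tested compounds, cut at about 3.7% in these data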;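 further: PTEN knockout HCT116 line with beta catenin targeted HCT116 as companion control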
Lung fibro prol – blocks proliferation of human lung fibroblasts; AID 719; viability, % at 10 µM; LL 47 human lung fibroblast viability, ATP luminescence; active compounds read low; 85,000 compounds, 1.1% hits;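 active means viability at or below 50% in the single dose screen; inactive means viability above 50%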;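 further: compound exposure lasted 72 h before the ATP readout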
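Material: human lung fibroblast line LL 47, low passage; Evaluation: viability percentage against median untreated-cell control; Buffer or medium: 15% FBS in IMEM; Incubation: 72 h compound exposure at 37 °C after overnight plating; Dosing: 0.1% DMSO in all compound wells; Measured by: CellTiter-Glo luminescence.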
Numbers stand for hits; i = inactive; nt = no result shown. The full list was thinned out, with hits kept by preference.

SMILES	bCat KO growth	H69AR inhibit	HUVEC prolif 384	HCT116 PTEN-null	Lung fibro prol
CC(C)OC(=O)c1nn2c(C(F)(F)F)cc(-c3ccco3)nc2c1Cl	i	i	i	i	i
COC(=O)c1ccccc1NC(=O)C1CCCO1 (stereo not drawn)	i	nt	nt	i	nt
CCN1CCN(c2ncnc3c2cnn3-c2ccccc2)CC1	i	i	i	i	i
CN(C)c1cccc(C(=O)Nc2cc(C(F)(F)F)ccc2-n2cnc3ccccc32)c1	i	nt	nt	i	nt
CCn1c(COc2ccc(C)cc2)nnc1SCC(=O)Nc1cc(OC)ccc1OC	i	18.4	i	i	i
CCOC(=O)c1ccccc1NC(=O)Cn1c(-c2nonc2N)nc2ccccc21	i	27	i	i	47
Cn1c(N2C(=O)CC(Cc3ccccc3)C2=O)nc2ccccc21 (stereo not drawn)	i	i	i	i	i
COc1cccc(NC(=O)COC(=O)c2cccnc2)c1	i	i	i	i	i
CCOc1cccc(/C=N/Nc2ccc(S(=O)(=O)N(CC)CC)cn2)c1O	3.8	nt	nt	2.8	nt
CS(=O)(=O)c1ccc(Sc2nc3ccccc3[nH]2)c([N+](=O)[O-])c1	i	1.1	i	i	i
CN(C)c1ccc(/C=N/N2C(=N)N(c3ccccc3)C(=S)C2=Nc2ccccc2)cc1	nt	16	i	nt	i
Cc1ccccc1-n1ncc2c(SCC(=O)NCc3cccs3)ncnc21	i	28	i	i	i
CC(C)n1nc(C(=O)Nc2nc3ccc(S(C)(=O)=O)cc3s2)c2ccccc2c1=O	i	i	i	i	50
C=C(c1ccc(O)cc1)c1ccc(O)cc1	i	23	i	i	nt
Cn1c(=O)c(NCCO)c2c3c(cccc31)C(=O)c1ccccc1-2	i	i	i	i	i
Cc1cc(C)c(O)c(-c2cc(C(=O)NCc3ccccc3)[nH]n2)c1	i	i	i	i	i
COc1ccc(N=Cc2cc3c(cc2O)OC(N)=C(C#N)C3c2ccccc2)cc1 (stereo not drawn)	i	nt	nt	i	nt
COc1cc(/C=C/C(=O)c2ccc(Cl)s2)cc(OC)c1O	4.5	nt	nt	i	nt
COc1ccc(NC(=O)/C(Cl)=C(/Cl)S(=O)(=O)Cc2ccccc2)cn1	4.5	1.9	i	3.0	4.7
COCCCNC(=O)c1cccn2c(=O)c3cc4ccccc4cc3nc12	4.3	i	i	i	i
CCOc1cccc2c1OC(c1cc(OC)c(OC)c(OC)c1)N1N=C(c3ccc(C)o3)CC21 (stereo not drawn)	i	nt	nt	i	nt
COc1ccc(C(=O)Nc2ccc(Cl)c(Cl)c2)c(OC)n1	i	i	i	i	i
COc1ccccc1OCC(=O)Sc1ccc(C)cc1	i	i	i	i	i
O=C(CCN1C(=O)c2ccccc2C1=O)Oc1ccc2ccccc2c1	i	i	i	i	i
Oc1cccc2ccc(Nc3ccccn3)nc12	1.8	0.6	2.6	1.7	i
SMILES	bCat KO growth	H69AR inhibit	HUVEC prolif 384	HCT116 PTEN-null	Lung fibro prol
N#C/C(=C\c1ccccc1C(F)(F)F)C(=O)Nc1ccccc1	i	nt	nt	i	nt
CCOc1ccc(NCc2nnc(SCC(=O)Nc3nc(-c4ccccc4)cs3)n2-c2ccccc2)cc1	1.3	nt	nt	1.0	nt
COC(=O)c1cc(NC(=O)c2cccc(C(F)(F)F)c2)c(=O)oc1C/C=N/OCc1cccc(Cl)c1Cl	i	13	i	i	i
O=CN1CCN(C(=O)c2ccc([N+](=O)[O-])cc2)CC1	i	nt	nt	i	nt
C/C(=N/NC(=O)c1cc2ccccc2cc1O)C1C(=O)c2ccccc2C1=O	i	36	i	i	i
CC1=NNC(=O)C(CC(=O)Nc2ccc(Cl)c(Cl)c2)C1 (stereo not drawn)	i	nt	nt	i	nt
COc1ccc(-c2nc(Cn3c(SCc4ccccc4F)nc4ccncc43)c(C)o2)cc1	i	14	i	i	40
CCCn1c(C)cc(=O)c2cc(NC(=O)c3cnccn3)ccc21	i	7.2	i	i	i
O=C(CCSc1nc(-c2ccc3c(c2)OCO3)cc(C(F)(F)F)n1)NCc1ccccc1	i	23	i	i	i
Cc1nn(Cc2c(Cl)cccc2Cl)c(Cl)c1/C=N/NC(=O)c1cccnc1	i	nt	nt	i	nt
Cc1ccc(NC(=O)c2cc(-c3ccc(C)o3)nc3ccccc23)cc1	i	32.2	i	i	i
CC(C)COC(=O)C1C(=O)CC(C)(O)C(C(=O)OCC(C)C)C1c1cccnc1 (stereo not drawn)	i	29.4	i	i	i
COc1ccc(OCc2nnc(SC(C)C(=O)Nc3nccs3)n2-c2ccccc2)cc1 (stereo not drawn)	i	i	i	i	i
Cc1cc(NCCCn2ccnc2)n2nc(C)c(-c3ccccc3)c2n1	i	i	i	i	i
COC(=O)C1=C(O)/C(=C\c2ccc(CNC(=O)C(=O)Nc3ccc(C)cc3)o2)N=C1C	i	25.4	i	i	24.9
O=C(OCn1ncc(Cl)c(Cl)c1=O)c1ccc(F)cc1	0.8	nt	nt	0.5	nt
COc1ccc(-c2cnc3nc[nH]c(=O)c3n2)cc1	i	i	i	i	i
Cc1cc2ncn(/N=C/c3cc(Br)ccc3O)c2cc1C	i	31.1	i	i	i
CN1CCN(c2ccc(S(=O)(=O)N3CCCCC3)cc2NC(=O)c2ccc(F)cc2F)CC1	i	nt	nt	i	nt
Cc1cc(C(=O)CN2C(=O)NC(c3ccccc3)(c3ccccc3)C2=O)c(C)n1Cc1ccco1	i	i	i	i	i
CN(C)c1ccc(N=Nc2ccccc2C(=O)OCC(=O)N(C)c2ccccc2)cc1	i	nt	nt	i	nt
CCOC(=O)c1cc(-c2ccc(OC(F)F)cc2)nc2c1c(=O)[nH]c(=O)n2C	i	nt	nt	i	nt
CN(C)c1ccc2c(O)cc(=O)n(C)c2c1	i	21.5	i	i	i
CCC1=NNc2cccc3c(OC)ccc1c23	i	i	20.9	i	3.8
O=C(O)c1cc([N+](=O)[O-])c(N2CCCC2)c([N+](=O)[O-])c1	i	nt	nt	i	nt
SMILES	bCat KO growth	H69AR inhibit	HUVEC prolif 384	HCT116 PTEN-null	Lung fibro prol
Cc1ccc(-n2nnnc2C(Cl)(Cl)c2nnnn2-c2ccc(C)cc2)cc1	1.8	nt	nt	1.3	nt
Cc1[nH]c2c(ccc3ccccc32)c1C1C(CCN)C1(C)C (stereo not drawn)	1.9	4.4	2.4	1.8	2.7
CC1(C)Cc2c(C#N)c(SCCOc3ccccc3)nc(N3CCOCC3)c2CO1	i	31.6	i	i	i
Brc1ccc(C=Nc2ccc3c(c2)OCCOCCOCCO3)s1	i	nt	nt	i	nt
Cc1oc2cc(OCc3cnn(-c4ccccc4)c3)ccc2c(=O)c1Oc1ccccc1F	i	nt	nt	i	nt
N#Cc1c(-c2cccc(F)c2)cc(-c2ccccc2)nc1Br	i	nt	nt	i	nt
CCCCCOc1ccc(Br)cc1CSC(=N)N	1.3	nt	nt	0.8	nt
COc1cc(N(C(=O)Cc2cccs2)C(C(=O)NC2CCCCC2)c2ccc(C)cc2)ccc1-n1cnnn1 (stereo not drawn)	i	nt	nt	1.4	nt
CCCCCCc1nc2ccccc2c(=O)n1NC(=O)c1c(O)c2cccc3c2n(c1=O)CCC3	i	24.8	i	i	i
CCOC(=O)c1cnc(SCC(=O)Nc2cc(OC)cc(OC)c2)nc1N	i	i	i	i	i

From PubChem BioAssay
